Only some compounds are listed: those with a hit (about 1.6% of all), similar ones and a draw of the others.
14-3-3 Bad inh = disrupts binding of bovine 14-3-3 zeta to phospho-Bad peptide. P63103. TR-FRET 14-3-3zeta/Dy647-pBad peptide displacement, 1 h. inhibition, % at 21.7 µM. 220,000 compounds, 0.71% hits;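 active means inhibition above about 70%, limit read from the data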
Target sequence (P63103 whole entry, looked up): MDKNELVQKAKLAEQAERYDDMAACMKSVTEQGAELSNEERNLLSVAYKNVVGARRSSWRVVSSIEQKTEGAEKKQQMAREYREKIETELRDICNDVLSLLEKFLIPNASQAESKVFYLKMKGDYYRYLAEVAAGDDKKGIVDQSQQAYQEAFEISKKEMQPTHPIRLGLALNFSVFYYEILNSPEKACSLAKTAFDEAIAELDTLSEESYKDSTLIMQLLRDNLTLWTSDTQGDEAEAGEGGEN
eIF4E 4G PPI = blocks eIF4E binding to eIF4G; P63073+Q04637; inhibition, % at 21.7 µM; TR-FRET eIF4E-eIF4GI(517-606) binding, 2 h; 220,000 compounds, 0.37% hits
TbMetRS inhib = Trypanosoma brucei MetRS inhibition; 360,000 compounds, 0.4% hits; purified T. brucei MetRS, ATP depletion, Kinase-Glo luminescence; inhibition, % at 11.9 µM; AID 624268;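 active means inhibition above a per-plate cutoff of the control wells' mean inhibition plus 3 SD, cut at about 5.5% in these data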
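Dosing: 11.9 µM compound single dose, 0.9% DMSO; Assay system: purified T. brucei MetRS enzyme; Measured by: Kinase-Glo luciferase luminescence reporting remaining unconsumed ATP; Schedule: 15 min plus 2 h at 25 °C.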
p97 inhibitor = inhibitors of human p97 ATPase; P55072; recombinant p97 ATPase, Kinase-Glo ATP luminescence, 3 h; inhibition, % at 8 µM; 220,000 compounds, 0.42% hits; AID 1481; in the data active means inhibition above about 15%
p47phox inh = p47phox (human) inhibition | 220,000 compounds, 0.53% hits | inhibition, % at 24.7 µM | p47phox/p22phox peptide binding, fluorescence polarization, 2 h | P14598
SUMO HTRF inh = blocks human SUMOylation mediated by UBC9; HTRF SUMOylation assay, SAE1/SAE2 + UBC9, in vitro; P63279; inhibition, % at 35 µM; 290,000 compounds, 0.36% hits; in the data active means inhibition above about 50%, passing the limit was not always enough
Target sequence (P63279 whole entry, looked up): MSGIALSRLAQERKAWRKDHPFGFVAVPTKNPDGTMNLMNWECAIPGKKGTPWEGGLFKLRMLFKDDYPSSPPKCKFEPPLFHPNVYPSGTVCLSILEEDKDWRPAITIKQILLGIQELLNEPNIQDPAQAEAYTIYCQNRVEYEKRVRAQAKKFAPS
Hits are given with their value; - = inactive; . = no result given; ! = repeats disagree; [ ] = remark or other dose.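 How the source made its calls, unless noted: active means inhibition above about 30% (limit read from the data); inactive means the rest.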

SMILES	14-3-3 Bad inh	eIF4E 4G PPI	TbMetRS inhib	p97 inhibitor	p47phox inh	SUMO HTRF inh
CC(=O)c1cccc(-c2ccnc3c2CC(C(=O)Nc2ccc(C(C)C)cc2)O3)c1 (centres undefined)	.	.	-	.	.	.
Cc1cccc(N=Nc2c(C)c(C#N)c(O)[nH]c2=O)c1	-	-	-	-	79	-
C/C(=N\NC(=O)c1[nH]c2c([N+](=O)[O-])cc(C)cc2c1-c1ccccc1)c1cccnc1	-	-	-	-	35	-
Clc1ccc(-c2csc(N/N=C\c3cccnc3)n2)cc1	76	-	-	-	-	-
Cc1ccc(S(=O)(=O)NC(=O)C2(C)CCN2C(=O)Cc2ccc(Cl)cc2Cl)nc1 (centres undefined)	.	.	-	.	.	.
CCOC(=O)C(=NC1CCS(=O)(=O)C1)NNc1ccccc1Cl (centres undefined)	-	-	-	-	-	-
O=[N+]([O-])c1ccc(C2=NN(c3ccccc3)C(c3ccco3)C2)cc1 (centres undefined)	-	-	-	-	-	-
Cc1nc2nc(NCc3cccs3)nn2c(C)c1Cl	-	-	-	-	-	-
COc1ccc(C(=O)Nc2ccc(-c3nnn(CC(=O)NCc4ccco4)n3)cc2)cc1	-	-	-	-	-	61
C#CCOCCOCCOCCNc1nc(N2CCN(C(=O)[C@H](CCCCN)n3cc(CCCC)nn3)CC2)nc(N2CCN(C(=O)[C@H](Cc3ccc(O)cc3)n3cc(CCO)nn3)CC2)n1	-	-	-	-	63	-
CCN(Cc1ccccc1)c1ccc(/C=N/N=C(N)N)cc1	-	-	-	-	47	-
CCOC(=O)c1c(NC(=O)COC(=O)Cn2c(C)nc3ccccc32)sc2c1CCCC2	88	-	-	-	-	-
C#CCOCCOCCOCCNc1nc(N2CCN(C(=O)Cn3cc(CCCCN)nn3)CC2)nc(N2CCN(C(=O)[C@H](C)n3cc(CCCN=C(N)N)nn3)CC2)n1	80.5	-	.	-	-	-
CCCCNC(=O)COC(=O)c1ccccc1F	-	-	-	-	-	-
Cc1c(CCOC(=O)C23CC4(C)CC(C)(CC(C)(C4)C2)C3)sc[n+]1CC(=O)c1ccccc1	-	-	-	-	33	-
Cc1ccnc(NC(=O)c2cc(-n3cnnc3)ccc2Cl)c1	-	-	-	-	-	-
CCCNC(=O)[C@@H]1CCCN1C(=O)[C@@H]1Cc2ccccc2CN1	.	.	-	.	.	-
O=C(CSc1nc2ccccc2c(=O)n1-c1ccccc1)N1CCc2ccccc21	-	-	-	-	50	-
COc1ccc(/C=C2/NC(=O)CNC2=O)cc1	.	.	-	.	.	-
Cc1ccccc1NC(=O)C(C)Sc1nnc(-c2ccncc2)n1CC1CCCO1 (centres undefined)	.	.	-	.	.	-
CCCN1CCC(=O)N([C@H](CN=[N+]=[N-])CC(C)C)CC1	.	.	-	.	.	-
O=C(O)c1cc2cc(Cl)cc(Cl)c2oc1=O	83	-	-	-	-	-
Cc1c(Br)cccc1NC(=O)C1(C)CCN1CCc1ccccc1 (centres undefined)	.	.	-	.	.	.
CN[C@H]1C[C@H]2c3[nH]c4ccc(-c5cccc(C)c5)cc4c3CCN2C[C@H]1[C@H](C)O	.	.	-	.	.	.
N#Cc1cccc(C2CC(OCCF)=CC(=O)O2)c1 (centres undefined)	.	.	-	.	.	.
SMILES	14-3-3 Bad inh	eIF4E 4G PPI	TbMetRS inhib	p97 inhibitor	p47phox inh	SUMO HTRF inh
Cc1ccc2nc(NC(=O)C3CCN(S(=O)(=O)c4cccs4)CC3)sc2c1	-	-	-	-	-	-
CC(C)(C)c1nc(CN2CCOCC2)cc(CN2CCOCC2)c1O	79	-	-	-	-	-
COc1ccc(S(=O)(=O)NC(C)(C)C)cc1-c1nnc2c3ccccc3c(C)nn12	-	-	-	-	-	-
Nc1nc(-c2cc(O)ccc2[N+](=O)[O-])cc(-c2ccccc2)c1[N+](=O)[O-]	.	.	-	.	.	97.9
COc1ccc(Cl)cc1NC(=O)C1CCCO1 (centres undefined)	-	-	-	-	-	-
O=C(Nc1ccccc1C(=O)NCc1ccc(Cl)cc1)c1ccco1	-	-	-	-	31	-
c1ccc(-c2nnsc2-c2ccccc2)cc1	.	.	-	.	.	-
CC(C)c1cc(C(=O)Nc2cccc(Cl)c2)no1	-	63[fluorescence artefact?]	-	-	-	-
C#CCOCCOCCOCCNc1nc(N2CCN(C(=O)Cn3cc(CC(C)O)nn3)CC2)nc(N2CCN(C(=O)[C@H](CCCCN)n3cc(CCC(=O)O)nn3)CC2)n1 (some centres undefined)	72.3	-	-	-	-	-
CCCCN(C)c1c(C)nc2ccc(C(=O)Nc3cc(-c4ccccc4)ccc3OC)cn12	.	.	-	.	.	.
COc1ccc(CC(=O)OCC(=O)NCc2ccc(Cl)cc2)cc1	-	-	-	-	-	-
Clc1ccccc1OCc1nc(-c2ccccn2)no1	-	-	-	-	-	-
Clc1ccccc1-c1nc(-c2ccncc2)no1	73	-	-	-	-	-
O=C1CSC(=S)N1c1cccc(F)c1	.	.	-	.	.	-
C#CCOCCOCCOCCNc1nc(N2CCN(C(=O)[C@H](C)n3cc(CCCN=C(N)N)nn3)CC2)nc(N2CCN(C(=O)[C@H](Cc3ccc(O)cc3)n3cc(CCO)nn3)CC2)n1	78	-	.	-	-	-
Cc1ccc2sc(N(CCCN(C)C)C(=O)c3nc4ccccc4s3)nc2c1C	-	-	-	-	32	-
CCCCOC(=O)CCn1[nH]c(=O)c2ccccc2c1=O	-	-	-	-	-	-
CCOC(=O)N1CCN(Cc2ccc(F)cc2F)CC1	91	-	-	-	-	-
COc1ccc(-c2ccc(C(=O)Nc3cccc(C(C)=O)c3)c3occc23)c(C)c1	.	.	-	.	.	.
O=C(O)Cn1nc2ccccc2n1	-	-	-	-	-	-
O=C(Nc1ccc(-c2nc3ccccc3[nH]2)cc1)c1cccc(N2C(=O)CCC2=O)c1	-	-	-	-	-	65
O=C(NCCCN1CCCCCC1)C1CC(=O)N(CCc2ccccc2)C1 (centres undefined)	-	-	-	-	54.8	-
Cc1cccc(C)c1-n1nnnc1C1c2ccccc2C(=O)N1CCc1ccc(O)cc1 (centres undefined)	.	.	-	.	.	.
COc1ccccc1N=c1scc(-c2ccc3c(c2)NC(=O)CO3)n1CC1CCCO1 (centres undefined)	-	-	-	-	-	-
Cc1ccc(CNCC2CCCO2)s1 (centres undefined)	90.2	-	-	-	-	-
SMILES	14-3-3 Bad inh	eIF4E 4G PPI	TbMetRS inhib	p97 inhibitor	p47phox inh	SUMO HTRF inh
Cc1cc(C)cc(Nc2nc3c(S(=O)(=O)c4ccccc4)nnn3c3ccccc23)c1	-	-	-	-	34	-
N#C/C(=C\c1ccc(C(=O)O)cc1)c1nc2sc3c(c2c(=O)[nH]1)CCCC3	-	-	-	-	103.8	59.5
O=C(CSc1nc2scc(-c3ccco3)c2c(=O)n1-c1ccccc1)N1CCOCC1	-	-	-	-	-	-
O=C(CSc1ncc(-c2ccccc2)[nH]1)Nc1ccccc1	-	-	-	-	33	-
O=C(Nc1ccncc1)c1ccc2ncsc2c1	.	.	-	.	.	.
Cc1cc(C)n(Cc2ccc(C(=O)O)cc2)n1	-	-	-	-	-	-
CCOC(=O)c1[nH]c2ccc(Br)cc2c1NC(=O)CCN1CCN(C(=O)OCC)CC1	-	-	-	-	-	-

Source: PubChem
